The target of experiment [1] is T1, Acetylcholinesterase (Rattus norvegicus, UniProt P37136).
T1 sequence (P37136 whole entry): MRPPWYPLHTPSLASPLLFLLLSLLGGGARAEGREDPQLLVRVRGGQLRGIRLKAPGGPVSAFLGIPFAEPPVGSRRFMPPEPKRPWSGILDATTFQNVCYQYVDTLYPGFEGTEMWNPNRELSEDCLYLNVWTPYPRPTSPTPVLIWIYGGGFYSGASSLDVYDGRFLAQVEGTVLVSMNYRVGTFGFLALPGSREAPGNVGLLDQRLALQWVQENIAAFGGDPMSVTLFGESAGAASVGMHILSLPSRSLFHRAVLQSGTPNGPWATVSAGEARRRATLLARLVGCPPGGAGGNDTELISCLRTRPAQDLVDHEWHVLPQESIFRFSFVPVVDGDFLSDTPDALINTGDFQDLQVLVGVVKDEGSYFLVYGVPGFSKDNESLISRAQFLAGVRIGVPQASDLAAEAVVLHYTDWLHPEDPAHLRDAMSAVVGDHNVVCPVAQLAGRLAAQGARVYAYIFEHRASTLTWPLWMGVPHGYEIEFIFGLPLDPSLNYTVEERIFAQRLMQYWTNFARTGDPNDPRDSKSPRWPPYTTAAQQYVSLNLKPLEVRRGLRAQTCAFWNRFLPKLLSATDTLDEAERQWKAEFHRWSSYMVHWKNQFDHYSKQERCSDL
Briefly: Inhibition of Wistar rat brain AChE by Ellman colorimetric assay. In outline: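 Rat brain homogenate as the enzyme source. Ellman method with DTNB and 1.0 mM acetylthiocholine at 37 °C. Enzyme, buffer, DTNB and inhibitor were preincubated 10 min before substrate was added. Absorbance at 412 nm was read every 1 min for 10 min. Inhibitor range was 0–200 nM. IC50 is the concentration giving 50% inhibition; duplicate means.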

Experiment [2] addresses Acetylcholinesterase (Homo sapiens, UniProt P22303). As to the kind of experiment: Inhibition of human serum AChE by Ellman colorimetric assay. In outline: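 Crude AChE was the supernatant of fresh volunteer blood mixed with 3.8% trisodium citrate (9:1) and spun at 3000 rpm, 0 °C, 20 min. Ellman assay with DTNB and 1.0 mM acetylthiocholine at 37 °C, after 10 min preincubation with inhibitor. A412 was followed over 10 min. Inhibitor range was 0–200 nM. IC50 is the 50% inhibition point; duplicate means.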

In experiment [3] the target is Acetylcholinesterase (Electrophorus electricus, UniProt O42275). As to the kind of experiment: Inhibition of electric eel AChE by Ellman colorimetric assay. In outline: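 Electric eel AChE stock was kept frozen in 0.1 M KH2PO4 (pH 8). Assay used phosphate buffer pH 8.0, DTNB and 1.0 mM acetylthiocholine at 37 °C, after 10 min enzyme–inhibitor preincubation. A412 was read at 1-min intervals for 10 min. Inhibitor range was 0–200 nM. IC50 was taken at 50% inhibition; duplicates, mean reported.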
Chain of Acetylcholinesterase (Electrophorus electricus, UniProt O42275) (O42275 whole entry): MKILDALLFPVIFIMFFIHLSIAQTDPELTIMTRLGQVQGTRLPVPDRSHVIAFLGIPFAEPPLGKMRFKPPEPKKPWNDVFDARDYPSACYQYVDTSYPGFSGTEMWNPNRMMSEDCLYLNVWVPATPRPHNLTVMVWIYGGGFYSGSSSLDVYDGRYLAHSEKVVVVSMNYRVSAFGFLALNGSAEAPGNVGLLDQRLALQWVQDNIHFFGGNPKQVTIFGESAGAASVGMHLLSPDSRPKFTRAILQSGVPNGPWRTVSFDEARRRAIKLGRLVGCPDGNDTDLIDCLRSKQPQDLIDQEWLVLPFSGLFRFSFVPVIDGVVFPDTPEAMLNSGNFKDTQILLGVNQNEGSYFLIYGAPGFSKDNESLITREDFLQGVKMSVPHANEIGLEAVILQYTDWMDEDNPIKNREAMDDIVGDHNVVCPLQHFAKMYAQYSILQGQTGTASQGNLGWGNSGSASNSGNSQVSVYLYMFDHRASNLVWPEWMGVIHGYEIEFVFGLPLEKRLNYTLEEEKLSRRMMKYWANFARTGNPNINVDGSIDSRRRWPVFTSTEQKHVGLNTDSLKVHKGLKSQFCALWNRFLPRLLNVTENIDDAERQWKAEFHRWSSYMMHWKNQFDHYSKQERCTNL

Chain of Acetylcholinesterase (Homo sapiens, UniProt P22303) (P22303 whole entry): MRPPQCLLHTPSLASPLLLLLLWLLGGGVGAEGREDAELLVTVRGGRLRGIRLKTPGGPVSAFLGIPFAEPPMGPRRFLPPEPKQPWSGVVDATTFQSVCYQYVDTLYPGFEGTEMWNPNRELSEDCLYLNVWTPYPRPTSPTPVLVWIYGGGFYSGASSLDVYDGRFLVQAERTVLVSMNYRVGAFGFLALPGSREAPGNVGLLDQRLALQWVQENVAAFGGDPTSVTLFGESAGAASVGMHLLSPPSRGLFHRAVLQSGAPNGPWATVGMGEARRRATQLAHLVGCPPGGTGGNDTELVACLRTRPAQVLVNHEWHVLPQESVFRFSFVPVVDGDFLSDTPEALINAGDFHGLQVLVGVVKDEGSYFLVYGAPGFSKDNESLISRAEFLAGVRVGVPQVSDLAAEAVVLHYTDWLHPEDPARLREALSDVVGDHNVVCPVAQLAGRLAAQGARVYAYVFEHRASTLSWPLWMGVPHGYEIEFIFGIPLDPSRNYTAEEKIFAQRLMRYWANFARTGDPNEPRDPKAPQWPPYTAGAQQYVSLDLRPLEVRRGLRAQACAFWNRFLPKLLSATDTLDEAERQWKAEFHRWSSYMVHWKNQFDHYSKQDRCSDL

Turning to `CCCCC1=NC2(CCCC2)C(=O)N1Cc1ccc(-c2ccccc2C(=O)OC)cc1`, the IC50 at Acetylcholinesterase [1] came out at 243 nM; at Acetylcholinesterase [2], 241 nM; against Acetylcholinesterase [3], 236 nM.

For the compound `CCCCC1=NC2(CCCC2)C(=O)N1Cc1ccc(Br)cc1`, the IC50 is 70 nM on Acetylcholinesterase [1], 70 nM on Acetylcholinesterase [2] and 67.5 nM at Acetylcholinesterase [3].

For `CCCCC1=NC2(CCCC2)C(=O)N1Cc1ccc([N+](=O)[O-])cc1`, the IC50 came out at 134 nM on Acetylcholinesterase [1], 135 nM against Acetylcholinesterase [2] and 149 nM against Acetylcholinesterase [3].

`CCCCC1=NC2(CCCC2)C(=O)N1CCN1C(=O)c2ccccc2C1=O`: the IC50 is 234 nM against Acetylcholinesterase [1], 231 nM against Acetylcholinesterase [2] and 250 nM against Acetylcholinesterase [3].

As to `CCCCC1=NC2(CCCC2)C(=O)N1Cc1cc(OC)c(OC)cc1Br`, the half-maximal inhibitory concentration (IC50) on Acetylcholinesterase [1] was 77.5 nM; against Acetylcholinesterase [2], 82.5 nM; at Acetylcholinesterase [3], 80 nM.

Take `CCCCC1=NC2(CCCC2)C(=O)N1Cc1ccc(-c2ccccc2C(=O)OC(C)(C)C)cc1`: the IC50 at Acetylcholinesterase [1] was 271 nM; against Acetylcholinesterase [2] it was 269 nM; against Acetylcholinesterase [3], 277 nM.

`CCCCC1=NC2(CCCC2)C(=O)N1CC(=O)c1ccc(Cl)cc1`: the values for the IC50 against Acetylcholinesterase [1], against Acetylcholinesterase [2] and at Acetylcholinesterase [3] were 280 nM, 286 nM and 280 nM, respectively.

`CCCCC1=NC2(CCCC2)C(=O)N1Cc1cc2c(cc1C)OCO2`: the IC50 on Acetylcholinesterase [1] was found to be 216 nM; against Acetylcholinesterase [2], 232 nM; on Acetylcholinesterase [3] it was 212 nM.

As for `CN(C)C(=O)Oc1cccc([N+](C)(C)C)c1` [NEOSTIGMINE BROMIDE], the IC50 is 35 nM at Acetylcholinesterase [1] and 47.5 nM against Acetylcholinesterase [3].

On to `CCCCC1=NC2(CCCC2)C(=O)N1Cc1ccc(-c2ccccc2C#N)cc1`, for which the results for the IC50 at Acetylcholinesterase [1], on Acetylcholinesterase [2] and on Acetylcholinesterase [3] were 90 nM, 82.5 nM and 90 nM, respectively.
